Experiments:
Multiple ascending dose = assay type: in vivo, human
Summary of the method: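 Seven 1 h iv saline infusions every 12 h. Plasma sampled to 12 h after the first dose, predose at 60 and 72 h, then to 96 h; urine collected in 4–12 h intervals after the first and last doses. HPLC-MS/MS with deuterated internal standard; plasma range 10–30,000 ng/mL, urine 50–150,000 ng/mL. Noncompartmental analysis on actual sampling times; AUCτ by trapezoidal rule; CLR as Ae/AUClast.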

[1] = rats, 4-week GLP toxicology study; cited from earlier work
Single ascending dose = assay type: in vivo, human; conditions: for Tmax: max]
Summary of the method: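 Single 0.5 h iv infusion in saline. Plasma sampled predose to 48 h, stored −70°C; urine collected in intervals to 24 h with volumes. Validated HPLC-MS/MS, deuterated internal standard, positive ESI MRM m/z 344.3→201.2. Plasma range 1–3000 or 10–30,000 ng/mL and urine 5–15,000 or 50–150,000 ng/mL, by dose group. Noncompartmental analysis on actual times; AUCinf = AUClast + Clast/λz; CLR = Ae/AUClast.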

[2] = multiple iv 150 mg over 1 h every 12 h x7, n=6, mean (SD)
[3] = multiple iv 300 mg over 1 h every 12 h x7, n=6, mean (SD)
[4] = multiple iv 450 mg over 1 h every 12 h x7, n=6, mean (SD)
[5] = multiple iv, all doses 150-450 mg, Total n=18, mean (SD)
[6] = single iv 35 mg over 0.5 h, n=6, mean (SD)
[7] = single iv 75 mg over 0.5 h, n=6, mean (SD)
[8] = single iv 150 mg over 0.5 h, n=6, mean (SD)
[9] = single iv 300 mg over 0.5 h, n=6, mean (SD)
[10] = single iv 600 mg over 0.5 h, n=6, mean (SD)
[11] = single iv, all doses 35-600 mg, Total n=30, mean (SD)

With `CCOc1cc(CN2CCOCC2)cc2[nH]c(=O)c3c(c12)NCCC3.Cl.Cl.O.O` [JPI-289] the “AUCτ,1st dose” value (Multiple ascending dose; [2]) was 4766.06 (878.28) ng·h/mL, the “AUCτ,ss” value (Multiple ascending dose; [2]) was 7696.21 (1157.59) ng·h/mL and the “Ae,1st dose” value (Multiple ascending dose; [2]) was 3.98 (1.21) mg. For the same molecule, the “Ae,last dose” value (Multiple ascending dose; [2]) was 5.48 (1.64) mg, the “CLR,1st dose” value (Multiple ascending dose; [2]) was 0.84 (0.21) L/h and the “CLR,last dose” value (Multiple ascending dose; [2]) was 0.73 (0.24) L/h. For the same molecule, the CLss (Multiple ascending dose; [2]) was 19.91 (3.37) L/h, the “Cav,ss” value (Multiple ascending dose; [2]) was 641.35 (96.47) ng/mL and the “Cmax,1st dose” value (Multiple ascending dose; [2]) was 1728.17 (353.61) ng/mL. For the same molecule, the “Cmax,ss” value (Multiple ascending dose; [2]) was 2023.47 (460.41) ng/mL, the “Observed AI (accumulation index)” value (Multiple ascending dose; [2]) was 1.64 (0.21) and the “Vd,ss” value (Multiple ascending dose; [2]) was 112.20 (31.78) L. The Vz (Multiple ascending dose; [2]) was 85.65 (17.01) L, the “t1/2,eff” value (Multiple ascending dose; [2]) was 1.88 (0.13) L and the t1/2z (Multiple ascending dose; [2]) was 2.44 h. The “AUCτ,1st dose” value (Multiple ascending dose; [3]) was 14,809.79 (2793.29) ng·h/mL, the “AUCτ,ss” value (Multiple ascending dose; [3]) was 22,608.80 (5198.68) ng·h/mL and the “Ae,1st dose” value (Multiple ascending dose; [3]) was 11.74 (3.77) mg. The “Ae,last dose” value (Multiple ascending dose; [3]) was 13.87 (5.36) mg, the “CLR,1st dose” value (Multiple ascending dose; [3]) was 0.80 (0.25) L/h and the “CLR,last dose” value (Multiple ascending dose; [3]) was 0.61 (0.14) L/h. The CLss (Multiple ascending dose; [3]) was 13.95 (3.63) L/h, the “Cav,ss” value (Multiple ascending dose; [3]) was 1884.07 (433.23) ng/mL and the “Cmax,1st dose” value (Multiple ascending dose; [3]) was 4747.25 (798.21) ng/mL. The “Cmax,ss” value (Multiple ascending dose; [3]) was 5658.20 (804.71) ng/mL, the “Observed AI (accumulation index)” value (Multiple ascending dose; [3]) was 1.52 (0.22) and the “Vd,ss” value (Multiple ascending dose; [3]) was 74.92 (11.18) L. The Vz (Multiple ascending dose; [3]) was 67.95 (11.04) L, the “t1/2,eff” value (Multiple ascending dose; [3]) was 2.46 (0.67) L and the t1/2z (Multiple ascending dose; [3]) was 2.74 h. For the same molecule, the “AUCτ,1st dose” value (Multiple ascending dose; [4]) was 28,278.07 (6412.76) ng·h/mL, the “AUCτ,ss” value (Multiple ascending dose; [4]) was 50,840.74 (19,417.91) ng·h/mL and the “Ae,1st dose” value (Multiple ascending dose; [4]) was 25.66 (5.03) mg. The “Ae,last dose” value (Multiple ascending dose; [4]) was 40.71 (20.87) mg, the “CLR,1st dose” value (Multiple ascending dose; [4]) was 0.92 (0.16) L/h and the “CLR,last dose” value (Multiple ascending dose; [4]) was 0.77 (0.22) L/h. The CLss (Multiple ascending dose; [4]) was 9.78 (3.11) L/h, the “Cav,ss” value (Multiple ascending dose; [4]) was 4236.73 (1618.16) ng/mL and the “Cmax,1st dose” value (Multiple ascending dose; [4]) was 8070.98 (1320.10) ng/mL. For the same molecule, the “Cmax,ss” value (Multiple ascending dose; [4]) was 11,921.28 (1655.56) ng/mL, the “Observed AI (accumulation index)” value (Multiple ascending dose; [4]) was 1.76 (0.28) and the “Vd,ss” value (Multiple ascending dose; [4]) was 72.06 (8.72) L. The Vz (Multiple ascending dose; [4]) was 63.02 (8.23) L, the “t1/2,eff” value (Multiple ascending dose; [4]) was 3.05 (0.97) L and the t1/2z (Multiple ascending dose; [4]) was 3.5 h. The “AUCτ,1st dose” value (Multiple ascending dose; [5]) was 15,951.31 (10,623.66) ng·h/mL, the “AUCτ,ss” value (Multiple ascending dose; [5]) was 27,048.58 (21,404.87) ng·h/mL and the “Ae,1st dose” value (Multiple ascending dose; [5]) was 13.79 (9.86) mg. For the same molecule, the “Ae,last dose” value (Multiple ascending dose; [5]) was 20.02 (19.40) mg, the “CLR,1st dose” value (Multiple ascending dose; [5]) was 0.85 (0.20) L/h and the “CLR,last dose” value (Multiple ascending dose; [5]) was 0.70 (0.21) L/h. For the same molecule, the CLss (Multiple ascending dose; [5]) was 14.54 (5.33) L/h, the “Cav,ss” value (Multiple ascending dose; [5]) was 2254.05 (1783.74) ng/mL and the “Cmax,1st dose” value (Multiple ascending dose; [5]) was 4848.80 (2800.32) ng/mL. For the same molecule, the “Cmax,ss” value (Multiple ascending dose; [5]) was 6534.32 (4330.54) ng/mL, the “Observed AI (accumulation index)” value (Multiple ascending dose; [5]) was 1.64 (0.24) and the “Vd,ss” value (Multiple ascending dose; [5]) was 86.39 (26.65) L. The Vz (Multiple ascending dose; [5]) was 72.21 (15.52) L, the “t1/2,eff” value (Multiple ascending dose; [5]) was 2.46 (0.81) L and the t1/2z (Multiple ascending dose; [5]) was 2.89 h. The “no observed adverse event level” value [1] was 40 mg/kg, the AUCinf (Single ascending dose; [6]) was 665.50 (149.62) ng·h/mL and the AUCinf/dose (Single ascending dose; [6]) was 19.01 (4.28) ng·h/mL/mg. The AUClast (Single ascending dose; [6]) was 658.82 (148.39) ng·h/mL, the “Ae (amount of unchanged drug in urine)” value (Single ascending dose; [6]) was 0.56 (0.22) mg and the CL (Single ascending dose; [6]) was 54.88 (12.54) L/h. The “CLR (renal clearance)” value (Single ascending dose; [6]) was 0.84 (0.28) L/h, the Cmax (Single ascending dose; [6]) was 422.72 (102.10) ng/mL and the Cmax/dose (Single ascending dose; [6]) was 12.08 (2.92) ng/mL/mg. The “Vd,ss” value (Single ascending dose; [6]) was 101.33 (26.74) L, the Vz (Single ascending dose; [6]) was 160.73 (42.91) L and the t1/2z (Single ascending dose; [6]) was 2.18 (1.01) h. The Tmax (Single ascending dose; single iv 35 mg over 0.5 h, n=6, median [min) was 0.47 [0.33, 0.50] h, the AUCinf (Single ascending dose; [7]) was 1947.57 (366.92) ng·h/mL and the AUCinf/dose (Single ascending dose; [7]) was 25.97 (4.89) ng·h/mL/mg. The AUClast (Single ascending dose; [7]) was 1940.45 (367.40) ng·h/mL, the “Ae (amount of unchanged drug in urine)” value (Single ascending dose; [7]) was 1.74 (0.71) mg and the CL (Single ascending dose; [7]) was 39.77 (8.07) L/h. For the same molecule, the “CLR (renal clearance)” value (Single ascending dose; [7]) was 0.88 (0.26) L/h, the Cmax (Single ascending dose; [7]) was 1197.77 (173.37) ng/mL and the Cmax/dose (Single ascending dose; [7]) was 15.97 (2.31) ng/mL/mg. The “Vd,ss” value (Single ascending dose; [7]) was 91.18 (17.49) L, the Vz (Single ascending dose; [7]) was 183.32 (61.92) L and the t1/2z (Single ascending dose; [7]) was 3.21 (0.81) h. For the same molecule, the Tmax (Single ascending dose; single iv 75 mg over 0.5 h, n=6, median [min) was 0.48 [0.33, 0.52] h, the AUCinf (Single ascending dose; [8]) was 6057.90 (1533.04) ng·h/mL and the AUCinf/dose (Single ascending dose; [8]) was 40.39 (10.22) ng·h/mL/mg. For the same molecule, the AUClast (Single ascending dose; [8]) was 6029.78 (1520.32) ng·h/mL, the “Ae (amount of unchanged drug in urine)” value (Single ascending dose; [8]) was 5.31 (1.49) mg and the CL (Single ascending dose; [8]) was 26.41 (8.03) L/h. The “CLR (renal clearance)” value (Single ascending dose; [8]) was 0.89 (0.21) L/h, the Cmax (Single ascending dose; [8]) was 2481.05 (502.31) ng/mL and the Cmax/dose (Single ascending dose; [8]) was 16.54 (3.35) ng/mL/mg. The “Vd,ss” value (Single ascending dose; [8]) was 85.17 (15.31) L, the Vz (Single ascending dose; [8]) was 118.12 (34.25) L and the t1/2z (Single ascending dose; [8]) was 3.12 (0.40) h. For the same molecule, the Tmax (Single ascending dose; single iv 150 mg over 0.5 h, n=6, median [min) was 0.48 [0.43, 0.50] h, the AUCinf (Single ascending dose; [9]) was 10,061.82 (3690.15) ng·h/mL and the AUCinf/dose (Single ascending dose; [9]) was 33.54 (12.30) ng·h/mL/mg. For the same molecule, the AUClast (Single ascending dose; [9]) was 9786.58 (3534.51) ng·h/mL, the “Ae (amount of unchanged drug in urine)” value (Single ascending dose; [9]) was 8.37 (3.65) mg and the CL (Single ascending dose; [9]) was 34.28 (15.06) L/h. For the same molecule, the “CLR (renal clearance)” value (Single ascending dose; [9]) was 0.91 (0.45) L/h, the Cmax (Single ascending dose; [9]) was 4842.02 (1202.57) ng/mL and the Cmax/dose (Single ascending dose; [9]) was 16.14 (4.01) ng/mL/mg. The “Vd,ss” value (Single ascending dose; [9]) was 92.52 (15.20) L, the Vz (Single ascending dose; [9]) was 124.50 (30.65) L and the t1/2z (Single ascending dose; [9]) was 2.73 (0.76) h. For the same molecule, the Tmax (Single ascending dose; single iv 300 mg over 0.5 h, n=6, median [min) was 0.48 [0.17, 0.50] h, the AUCinf (Single ascending dose; [10]) was 32,228.35 (11,796.05) ng·h/mL and the AUCinf/dose (Single ascending dose; [10]) was 53.71 (19.66) ng·h/mL/mg. For the same molecule, the AUClast (Single ascending dose; [10]) was 32,066.88 (11,725.80) ng·h/mL, the “Ae (amount of unchanged drug in urine)” value (Single ascending dose; [10]) was 25.32 (6.50) mg and the CL (Single ascending dose; [10]) was 21.34 (9.69) L/h. The “CLR (renal clearance)” value (Single ascending dose; [10]) was 0.84 (0.20) L/h, the Cmax (Single ascending dose; [10]) was 10,381.25 (2097.17) ng/mL and the Cmax/dose (Single ascending dose; [10]) was 17.30 (3.50) ng/mL/mg. For the same molecule, the “Vd,ss” value (Single ascending dose; [10]) was 73.01 (13.20) L, the Vz (Single ascending dose; [10]) was 81.46 (16.60) L and the t1/2z (Single ascending dose; [10]) was 2.88 (0.72) h. For the same molecule, the Tmax (Single ascending dose; single iv 600 mg over 0.5 h, n=6, median [min) was 0.50 [0.48, 0.52] h, the AUCinf (Single ascending dose; [11]) was 10,192.23 (12,791.37) ng·h/mL and the AUCinf/dose (Single ascending dose; [11]) was 34.52 (16.32) ng·h/mL/mg. For the same molecule, the AUClast (Single ascending dose; [11]) was 10,096.50 (12,719.54) ng·h/mL, the “Ae (amount of unchanged drug in urine)” value (Single ascending dose; [11]) was 8.26 (9.65) mg and the CL (Single ascending dose; [11]) was 35.33 (15.66) L/h. For the same molecule, the “CLR (renal clearance)” value (Single ascending dose; [11]) was 0.87 (0.27) L/h, the Cmax (Single ascending dose; [11]) was 3864.96 (3789.52) ng/mL and the Cmax/dose (Single ascending dose; [11]) was 15.61 (3.55) ng/mL/mg. The “Vd,ss” value (Single ascending dose; [11]) was 88.64 (19.42) L, the Vz (Single ascending dose; [11]) was 133.63 (51.80) L and the t1/2z (Single ascending dose; [11]) was 2.83 (0.80) h. The Tmax (Single ascending dose; single iv, all doses 35-600 mg, Total n=30, median [min) was 0.48 [0.17, 0.52] h.
